Values after ≈ are worked out from the molar mass of the structure shown. Active and inactive are the calls of the source. No cut-off for these calls is given here.
Legend:
[1] = Solubility of compound in water; assay type: physicochemical
[2] = test system: Staphylococcus aureus; experiment: Antibacterial activity against methicillin-resistant Staphylococcus aureus isolate 1 after 18 hrs by serial microdilution method; assay type: functional
Outline: (§1)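 Clinical MRSA isolates, confirmed by cefoxitin 30 μg disc diffusion (EUCAST) and PCR for mecA. MIC by EUCAST broth microdilution in Mueller–Hinton II broth. Compounds dissolved in DMSO and diluted in broth, tested at 0.064–64 μg mL−1. Final inoculum approximately 5 × 10^5 CFU mL−1. Read after 18 h at 35 ± 2 °C.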

[3] = test system: Staphylococcus epidermidis; experiment: Antibacterial activity against Staphylococcus epidermidis ATCC 12228 after 18 hrs by serial microdilution method; assay type: functional
[4] = test system: Micrococcus luteus; experiment: Antibacterial activity against Micrococcus luteus ATCC 10240 after 18 hrs by serial microdilution method; assay type: functional
[5] = test system: Bacillus spizizenii; experiment: Antibacterial activity against Bacillus subtilis ATCC 6633 after 18 hrs by serial microdilution method; assay type: functional
[6] = test system: Streptococcus pneumoniae; experiment: Antibacterial activity against Streptococcus pneumoniae ATCC 49619 after 18 hrs by serial microdilution method; assay type: functional
[7] = Octanol-water partition coefficient, log P of compound after 1 hr by UV-visible spectrophotometric analysis; assay type: physicochemical
[8] = test system: HeLa; experiment: Cytotoxicity against human HeLa cells assessed as reduction in cell survival after 72 hrs by sulforhodamine B assay; assay type: functional, cell-based
[9] = (§2) Selectivity index, ratio of IC50 for HDF to IC50 for human KB cells
[10] = test system: MCF7; experiment: Cytotoxicity against human MCF7 cells assessed as reduction in cell survival after 72 hrs by sulforhodamine B assay; assay type: functional, cell-based
[11] = test system: HepG2; experiment: Cytotoxicity against human HepG2 cells assessed as reduction in cell survival after 72 hrs by sulforhodamine B assay; assay type: functional, cell-based
[12] = test system: KB; experiment: Cytotoxicity against human KB cells assessed as reduction in cell survival after 72 hrs by sulforhodamine B assay; assay type: functional, cell-based
[13] = (§3) Selectivity index, ratio of IC50 for HDF to IC50 for human HepG2 cells
[14] = test system: Staphylococcus epidermidis; experiment: Antibacterial activity against Staphylococcus epidermidis ATCC 49134 after 18 hrs by serial microdilution method; assay type: functional
[15] = test system: NHDF; experiment: Cytotoxicity against HDF assessed as reduction in cell survival after 72 hrs by sulforhodamine B assay; assay type: cell-based, Homo sapiens
[16] = (§4) Selectivity index, ratio of IC50 for HDF to IC50 for human MCF7 cells
[17] = test system: Staphylococcus aureus; experiment: Antibacterial activity against methicillin-resistant Staphylococcus aureus isolate 2 after 18 hrs by serial microdilution method; assay type: functional; outline: as §1
[18] = (§5) Selectivity index, ratio of IC50 for HDF to IC50 for human HeLa cells
[19] = organism: Homo sapiens; experiment: as §2
[20] = organism: Homo sapiens; experiment: as §3
[21] = organism: Homo sapiens; experiment: as §4
[22] = organism: Homo sapiens; experiment: as §5

## CO/C1=C\CC(=O)O[C@H](C)C/C=C/C=C/[C@H](O[C@H]2CC[C@H](N(C)C)[C@@H](C)O2)[C@H](C)C[C@@H]2C[C@H](OCc3cn(CC4CCCCC4)nn3)O[C@@H]12
[1]; buffer
  solubility: Insoluble

## C=CCO[C@H]1C[C@H]2C[C@@H](C)[C@@H](O[C@H]3CC[C@H](N(C)C)[C@@H](C)O3)/C=C/C=C/C[C@@H](C)OC(=O)C/C=C(\OC)[C@@H]2O1
[2]
  Activity: inactive
[3]
  Activity: inactive
[4]
  Activity: inactive
[5]
  Activity: inactive
[1]; buffer
  solubility: Insoluble
[6]
  Activity: inactive

## COC1=C\[C@@H](CC=O)C[C@@H](C)[C@@H](O[C@H]2CC[C@H](N(C)C)[C@@H](C)O2)/C=C/C=C/C[C@@H](C)OC(=O)\C=C\1
[7]
  logP at 1 h: 0.74
[8]; Homo sapiens, HeLa, 72 h
  IC50: 127 µM
[9]
  Ratio IC50: 1.05
[2]; isolate 1, 18 h
  MIC: 32.7 µM (≈ 16 µg/mL)
[3]; ATCC 12228, 18 h
  MIC: 16.3 µM (≈ 8 µg/mL)
[10]; Homo sapiens, MCF7, 72 h
  IC50: 131 µM
[11]; Homo sapiens, HepG2, 72 h
  IC50: 135 µM
[4]; ATCC 10240, 18 h
  MIC: 8.17 µM (≈ 4 µg/mL)
[12]; Homo sapiens, KB, 72 h
  IC50: 133 µM
[13]
  Ratio IC50: 1.03
[14]; ATCC 49134, 18 h
  MIC: 16.3 µM (≈ 8 µg/mL)
[5]; ATCC 6633, 18 h
  MIC: 16.3 µM (≈ 8 µg/mL)
[1]; water, read-out: solubility
  solubility: 700 µg/mL (≈ 1430 µM)
[15]; Homo sapiens, NHDF, 72 h
  IC50: 139 µM
[16]
  Ratio IC50: 1.07
[6]; ATCC 49619, 18 h
  MIC: 4.08 µM (≈ 2 µg/mL)
[17]; isolate 2, 18 h
  MIC: 32.7 µM (≈ 16 µg/mL)
[18]
  Ratio IC50: 1.1

## CO/C1=C\CC(=O)O[C@H](C)C/C=C/C=C/[C@H](O[C@H]2CC[C@H](N(C)C)[C@@H](C)O2)[C@H](C)C[C@@H]2C[C@H](OCc3ccc(F)cc3)O[C@@H]12
[2]
  Activity: inactive
[3]
  Activity: inactive
[4]
  Activity: inactive
[5]
  Activity: inactive
[1]; buffer
  solubility: Insoluble
[6]
  Activity: inactive

## CO/C1=C\CC(=O)O[C@H](C)C/C=C/C=C/[C@H](O[C@H]2CC[C@H](N(C)C)[C@@H](C)O2)[C@H](C)C[C@@H]2C[C@H](OCc3cn(CC4CCOCC4)nn3)O[C@@H]12
[2]
  Activity: inactive
[3]
  Activity: inactive
[4]
  Activity: inactive
[14]
  Activity: inactive
[5]
  Activity: inactive
[1]; buffer
  solubility: Insoluble
[6]
  Activity: inactive
[17]
  Activity: inactive

## O=c1[nH]c(=O)n([C@H]2C[C@H](O)[C@@H](CO)O2)cc1F [FLOXURIDINE]
[9]
  Ratio IC50: 1.5

## CO/C1=C\CC(=O)O[C@H](C)C/C=C/C=C/[C@H](O[C@H]2CC[C@H](N(C)C)[C@@H](C)O2)[C@H](C)C[C@@H]2C[C@H](OCc3cn([C@H]4O[C@@H](CO)[C@@H](O)[C@@H](O)[C@@H]4O)nn3)O[C@@H]12
[2]; isolate 1, 18 h
  MIC: > 85.2 µM
[3]; ATCC 12228, 18 h
  MIC: > 85.2 µM
[4]; ATCC 10240, 18 h
  MIC: 85.2 µM (≈ 64 µg/mL)
[14]; ATCC 49134, 18 h
  MIC: > 85.2 µM
[5]; ATCC 6633, 18 h
  MIC: 85.2 µM (≈ 64 µg/mL)
[6]; ATCC 49619, 18 h
  MIC: 10.7 µM (≈ 8 µg/mL)
[17]; isolate 2, 18 h
  MIC: > 85.2 µM

## O=c1[nH]cc(F)c(=O)[nH]1 [FLUOROURACIL]
[9]
  Ratio IC50: 1.45
[15]; Homo sapiens, NHDF, 72 h
  IC50: 7.02 µM

## CO/C1=C\CC(=O)O[C@H](C)C/C=C/C=C/[C@H](O[C@H]2CC[C@H](N(C)C)[C@@H](C)O2)[C@H](C)C[C@@H]2C[C@H](OCc3cn(Cc4ccccc4)nn3)O[C@@H]12
[1]; buffer
  solubility: Insoluble

## CO/C1=C\CC(=O)O[C@H](C)C/C=C/C=C/[C@H](O[C@H]2CC[C@H](N(C)C)[C@@H](C)O2)[C@H](C)C[C@@H]2C[C@H](OCc3cn([C@H]4O[C@@H](CO)[C@H](O)[C@@H](O)[C@@H]4O)nn3)O[C@@H]12
[2]; isolate 1, 18 h
  MIC: > 85.2 µM
[3]; ATCC 12228, 18 h
  MIC: 85.2 µM (≈ 64 µg/mL)
[4]; ATCC 10240, 18 h
  MIC: 85.2 µM (≈ 64 µg/mL)
[14]; ATCC 49134, 18 h
  MIC: 85.2 µM (≈ 64 µg/mL)
[5]; ATCC 6633, 18 h
  MIC: 85.2 µM (≈ 64 µg/mL)
[6]; ATCC 49619, 18 h
  MIC: 10.7 µM (≈ 8 µg/mL)
[17]; isolate 2, 18 h
  MIC: > 85.2 µM

## Nc1ccn([C@@H]2O[C@H](CO)[C@@H](O)[C@@H]2O)c(=O)n1 [CYTARABINE]
[9]
  Ratio IC50: 1.23

## C#CCO[C@H]1C[C@H]2C[C@@H](C)[C@@H](O[C@H]3CC[C@H](N(C)C)[C@@H](C)O3)/C=C/C=C/C[C@@H](C)OC(=O)C/C=C(\OC)[C@@H]2O1
[2]
  Activity: inactive
[3]
  Activity: inactive
[4]
  Activity: inactive
[14]
  Activity: inactive
[5]
  Activity: inactive
[1]; buffer
  solubility: Insoluble
[6]
  Activity: inactive
[17]
  Activity: inactive

## CO/C1=C\CC(=O)O[C@H](C)C/C=C/C=C/[C@H](O[C@H]2CC[C@H](N(C)C)[C@@H](C)O2)[C@H](C)C[C@@H]2C[C@H](OCc3cn(C4CCCCC4)nn3)O[C@@H]12
[1]; buffer
  solubility: Insoluble

## Cc1cn([C@H]2C[C@H](N=[N+]=[N-])[C@@H](CO)O2)c(=O)[nH]c1=O [ZIDOVUDINE]
[9]
  Ratio IC50: 1.48
[10]; Homo sapiens, MCF7, 72 h
  IC50: 7.67 µM
[16]
  Ratio IC50: 1.88
[18]
  Ratio IC50: 1.34

## CO/C1=C\CC(=O)O[C@H](C)C/C=C/C=C/[C@H](O[C@H]2CC[C@H](N(C)C)[C@@H](C)O2)[C@H](C)C[C@@H]2C[C@H](OCc3cn(C4CCCCCC4)nn3)O[C@@H]12
[1]; buffer
  solubility: Insoluble

## SPIRAMYCIN [listing 1 of 2 here]
[7]; 1 h
  logP: 0.58
[8]; hela
  IC50: 34.4 µM
[10]; mcf7
  IC50: 33.1 µM
[11]; hepg2
  IC50: 30.5 µM
[12]; kb
  IC50: 31.3 µM
[1]; buffer
  solubility: 4500 µg/mL
[15]; nhdf
  IC50: 31.1 µM

## SPIRAMYCIN [listing 2 of 2 here]
[19]
  Ratio IC50: 0.9
[2]
  MIC: 9.49 µM
[3]
  MIC: 2.37 µM
[4]
  MIC: 0.3 µM
[20]
  Ratio IC50: 1.02
[14]
  MIC: 2.37 µM
[5]
  MIC: 0.59 µM
[21]
  Ratio IC50: 0.94
[6]
  MIC: 0.3 µM
[17]
  MIC: 4.74 µM
[22]
  Ratio IC50: 0.9

## CO/C1=C\CC(=O)O[C@H](C)C/C=C/C=C/[C@H](O[C@H]2CC[C@H](N(C)C)[C@@H](C)O2)[C@H](C)C[C@@H]2C[C@H](OCc3cn([C@H]4C[C@H](n5cc(C)c(=O)[nH]c5=O)O[C@@H]4CO)nn3)O[C@@H]12
[1]; buffer
  solubility: Insoluble
